Screening data as filed in PubChem BioAssay.
Shown are actives, neighbours in structure and some others; about 2.1% of the full set was active somewhere.
Runt-SMMHC FRET = inhibitors of RUNX1 Runt–CBFb-SMMHC binding, primary screen, biochemical, FRET, Cerulean-Runt, Venus-CBFb-SMMHC, uHTS. AID 1434, 2008. inhibition, % at 20 µM. Runt-related transcription factor 1 (Homo sapiens) + Core-binding factor subunit beta …. Cerulean-Runt/Venus-CBFb-SMMHC FRET ratio 530/480, 1 h. actives 0.74% (n = 220,000);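 active = mean inhibition across duplicate retests at 20 µM reaching about 50%, limit read from the data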;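 also: 0% = DMSO wells and 100% = wells with excess untagged CBFb-SMMHC; inhibitors lower the FRET ratio by blocking Runt binding to CBFb-SMMHC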
KLK7 zymogen act = proKLK7 zymogen activators, primary screen, biochemical, fluorescence intensity; Kallikrein-7 (Homo sapiens), P49862; activation, % at 7 µM; purified proKLK7, EDANS-DABCYL substrate fluorescence; 100% is mature enzyme control, 0% vehicle; actives 0.9% (n = 370,000);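 active = activation above the mean of all tested compounds plus 3 SD, computed per campaign excluding outliers beyond control limits, cut at about 13% in these data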
Runt-CBFb FRET = inhibitors of RUNX1 Runt–CBFb binding, primary screen, biochemical, FRET, Cerulean-Runt, Venus-CBFb, uHTS. Runt-related transcription factor 1 (Homo sapiens) + Core-binding factor subunit beta …. Cerulean-Runt/Venus-CBFb FRET ratio 530/480, 1 h. inhibition, % at 20 µM. actives 0.46% (n = 220,000);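 active = inhibition over about 50% at 20 µM in the single-dose screen, limit read from the data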;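 also: 0% = DMSO wells and 100% = excess unlabeled CBFb competitor control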
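Schedule: protein complex preformed 1 h, compound exposure 1 h, room temperature, dark; test system: Cerulean-labeled Runt domain protein; amount: 100 nM per protein; buffer or medium: Tris 50 mM pH 7.5, KCl, K2SO4, 0.01% BSA; read-out: loss of energy transfer signal; detection: FRET fluorescence; controls: 5 µM unlabeled CBFb as full-inhibition high control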
RanGTP-Impb inh = inhibitors of RanGTP-importin-beta interaction, primary screen, biochemical, FRET, CFP-Ran, YFP-importin-beta, homogeneous; Ran GTPase (GTP-bound) - importin-beta complex; cell-free CFP-Ran/YFP-importin-beta FRET ratio; inhibition, % (concentration not given with the values); actives 1.1% (n = 300,000);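 active = more than half of the replicate wells show a fall in the fluorescence ratio signal beyond about 16%, limit read from the data, passing the limit was not always enough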;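 also: 0% = DMSO wells and 100% = Ran loaded with GDP instead of GTP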
MEX-5 binding = MEX-5 zinc finger RNA-binding disruptors – biochemical, C. elegans, fluorescence polarization, MLPCN library, primary screen; Zinc finger protein mex-5 (Caenorhabditis elegans), Q9XUB2; MEX-5/FITC-TCR2 RNA binding; stronger effect = lower value; activity score (negative = inhibition of binding), % at 10 µM; actives 0.38% (n = 300,000); AID 1832, 2009;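 active = inhibition past about -25% in most replicates, and total fluorescence under double the plate's negative control median, limit read from the data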;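 also: 0% = DMSO and -100% = 5 µM competing unlabeled TCR2 RNA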
Target sequence (Q9XUB2 whole entry, looked up): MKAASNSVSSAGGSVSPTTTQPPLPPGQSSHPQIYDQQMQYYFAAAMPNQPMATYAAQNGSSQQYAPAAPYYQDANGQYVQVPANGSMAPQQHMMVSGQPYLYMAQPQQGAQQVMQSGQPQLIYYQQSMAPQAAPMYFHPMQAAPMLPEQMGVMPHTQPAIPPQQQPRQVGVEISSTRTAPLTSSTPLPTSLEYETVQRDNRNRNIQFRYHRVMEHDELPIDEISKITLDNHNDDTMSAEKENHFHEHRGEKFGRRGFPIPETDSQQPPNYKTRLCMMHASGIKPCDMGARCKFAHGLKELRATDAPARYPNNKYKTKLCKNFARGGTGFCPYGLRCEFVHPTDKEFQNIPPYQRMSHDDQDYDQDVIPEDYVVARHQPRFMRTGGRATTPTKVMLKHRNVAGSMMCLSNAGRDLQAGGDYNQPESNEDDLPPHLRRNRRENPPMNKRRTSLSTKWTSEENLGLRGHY
Numbers without * were called inactive; ? = inconclusive; . = no result given; + = active, no number.

SMILES	Runt-SMMHC FRET	KLK7 zymogen act	Runt-CBFb FRET	RanGTP-Impb inh	MEX-5 binding
CC(=O)Nc1ccc(S(=O)(=O)Nc2nc3ccccc3nc2N2CCOCC2)cc1	.	0.0	.	.	.
CCCN1C=CC(=CC=C(C#N)C#N)C=C1	-30.5	0.5	-13.6	34.2*	?
Cc1ccc(NC(=O)CCC(=O)N/N=C/c2ccc([N+](=O)[O-])o2)cc1C	0.3	-0.4	3.3	21.4*	-0.4
CC(=O)Nc1ccc(NC(=O)COC(=O)c2c(-c3ccccc3)noc2C)cc1	.	0.4	.	.	.
COc1ccc(C2C(C(=O)Nc3ccc(F)cc3)CCC(=O)N2c2ccc(OC)cc2)cc1 (configuration not stated)	.	0.1	.	.	.
Cc1c(NC(=O)c2ccco2)cccc1C(=O)NN1C(=O)c2ccccc2C1=O	-2.9	0.6	0.7	3.6	0.1
COc1c2ccoc2nc2c(OC)c(O)ccc12	-0.3	2.0	0.0	3.1	2.6
C=CCn1c(=O)/c(=C\c2ccccn2)s/c1=C(/C#N)C(=O)NCC1CCCO1 (configuration not stated)	-44.4	-0.7	-12.8	2.4	-27.9*
COc1cccc(CN2C(=O)c3ccccc3S2(=O)=O)c1	.	-0.4	.	-0.3	-4.2
CC(C)Nc1ncnc2c1ncn2[C@H]1CN(Cc2cccs2)C[C@@H](CO)O1	.	-0.2	.	.	.
O=C(NNc1ccccn1)C(=O)NNS(=O)(=O)c1ccc(F)cc1	2.4	1.1	9.1	4.7	-31.0*
N=c1c(C(=O)NC2CCCCC2)cc2c(=O)n3ccccc3nc2n1Cc1ccccc1	.	-6.9	.	180.1*	-6.7
CNC[C@H](O)c1ccc(O)c(O)c1	-3.6	9.1	6.4	-0.8	-10.3
CCOC(=O)N(C)C[C@H]1OCc2cnnn2CCCC(=O)N([C@@H](C)CO)C[C@@H]1C	.	0.8	.	.	.
COC(=O)c1cc(S(=O)(=O)N2CCN(c3ccccc3)CC2)c[nH]1	.	0.0	.	29.1*	-0.7
Cc1c(C)c2c(OCC(=O)NCC(C)C)cc3c(c2oc1=O)CCC(C)(C)O3	.	-8.4	.	?	1.4
CN(C)CCN(Cc1ccccc1)C(=O)[C@H](Cc1ccccc1)N1C(=O)c2ccccc2C1=O	.	-0.1	.	2.1	1.4
Clc1cccc(CSc2nc3ccncc3[nH]2)c1	-2.1	-0.4	2.5	5.9	-52.0*
CCNC(=O)c1cc2c(=O)n3cccc(C)c3nc2n(Cc2ccc(C)cc2)c1=N	41.0	-5.8	11.1	+	-78.1*
Cc1nc2ccccn2c(=O)c1NC(=O)c1ccco1	.	-0.7	.	.	.
Cc1cc(C)cc(-n2c3nc4ccccc4nc3c3c(=O)n(Cc4ccco4)cnc32)c1	.	-14.5	32.8	18.8*	-1.5
COC(=O)CCC(=O)OC1(C)C(=O)C=C2C=C(C3CC3)N(Cc3ccc4c(c3)OCO4)C=C2C1=O (configuration not stated)	2.0	0.8	8.1	-3.8	-6.2
CC1=C(C(=O)N2CCCCCC2)CC(CC(=O)NCC2CCCCC2)C(=O)N1Cc1ccc(F)cc1 (configuration not stated)	.	0.6	.	.	.
CC(=O)Nc1ccc(S(=O)(=O)Nc2nc3ccccc3nc2Sc2nncn2C)cc1	72.4*	1.3	47.6	36.4*	-17.8
CCOCCCNC(=O)c1c(N)n(-c2ccc(S(N)(=O)=O)cc2)c2nc3ccccc3nc12	57.5*	-44.2	34.8	?	-2.7
C[C@@H](CCCCC1(C)OCCO1)CCC(=O)N(c1ccccc1)c1ccccc1	.	0.6	.	.	.
CCn1cc(C2C3=C(CC(C)(C)CC3=O)N(c3ccccc3)C3=C2C(=O)CC(C)(C)C3)c(C)n1	82.4*	-0.6	22.7	?	-4.2
